Experiment [1] has as its system Leishmania donovani. The experiment in a line: Antipromastigote activity against Leishmania donovani MHOM IN/Dd8 assessed as luciferase activity after 72 hrs. Format: functional, organism-based. The note with it: for IC50 / IC90: MHOM IN/Dd8, 72 h. The method, boiled down:
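Firefly-luciferase-transfected promastigotes kept in medium 199 + 10% FCS, penicillin/streptomycin, G418 selection. Late-log cells seeded 5 × 10^5/well, 72 h with serial dilutions (2.5–50 mg/ml as printed) in DMSO; DMSO dilution controls. Aliquot mixed 1:1 with Steady-Glo, luminescence (RLU). % inhibition = (N−n)/N × 100 vs untreated control; IC50 by probit analysis.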

In experiment [2] the test system is Leishmania donovani. Briefly: Antiamastigote activity against Leishmania donovani MHOM IN/Dd8 in mouse J-774A.1 cells by luciferase reporter gene assay after 72 hrs. The note with it: for IC50: Leishmania donovani, MHOM IN/Dd8, J774.A1, 72 h. The experiment is classed as functional, organism-based, J774.A1. The method, boiled down:
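J-774A.1 mouse macrophages seeded 5 × 10^4 cells/well in RPMI-1640 + 10% FCS, 37 °C, CO2; after 24 h infected with stationary-phase luciferase-expressing promastigotes (2.5 × 10^5/well). Test material added in fresh complete medium (2.5–50 mg/ml range as printed), 72 h, 37 °C. Medium removed, PBS plus Steady-Glo, luminescence read. Inhibition vs untreated control RLU; IC50 by probit analysis.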
In general terms: In a reporter assay the amount or activity of a reporter protein is the signal.

Molecules are shown by their SMILES. ≈ marks a conversion by molar mass, not a printed value. Calls of active or inactive are those of the source. The rule behind the calls is not given here.

Broadly, the IC50 is the concentration at which inhibition is half-maximal. The IC90 is the point of the concentration-response curve where the effect stands at 90%. `COc1ccc(-n2ccc(=O)c(OCCCCCOc3c(C)n(-c4ccc(OC)cc4)ccc3=O)c2C)cc1`: in the experiment with Leishmania donovani [1], the IC50 is 12.6 µg/mL (≈ 23.7 µM) and the IC90 came to 43.8 µg/mL (≈ 82.5 µM).
Consider `Cc1occc(=O)c1OCCCCCOc1c(C)n(-c2ccc(Cl)cc2)ccc1=O`, for which, in the experiment on Leishmania donovani [1], the IC50 amounted to 15.7 µg/mL (≈ 36.5 µM) and the IC90 was found to be 38.7 µg/mL (≈ 90.1 µM).
As to `N=C(N)c1ccc(OCCCCCOc2ccc(C(=N)N)cc2)cc1` [PENTAMIDINE], in the experiment on Leishmania donovani [1], the IC50 came out at 0.58 µg/mL (≈ 1.7 µM) and the concentration for an effect of 90% (IC90) came out at 0.88 µg/mL (≈ 2.58 µM).
For the molecule `CCCCCCCCCCCCCCCCOP(=O)([O-])OCC[N+](C)(C)C` [MILTEFOSINE], in the experiment with Leishmania donovani [2], the IC90 stood at 107.51 µg/mL (≈ 264 µM) and the IC50 amounted to 33.9 µg/mL (≈ 83.2 µM).
In the experiment with Leishmania donovani [2], `COc1ccccc1-n1ccc(=O)c(OCCCCCOc2c(C)occc2=O)c1C` came in with an IC90 of 38.08 µg/mL (≈ 89.5 µM) and an IC50 of 5.32 µg/mL (≈ 12.5 µM). Moreover, in the experiment with Leishmania donovani [1], the IC50 was found to be 4.04 µg/mL (≈ 9.5 µM) and the IC90 was 13.3 µg/mL (≈ 31.3 µM).
For the molecule `Cc1c(OCCCCCOc2c(C)n(C3CCCCC3)ccc2=O)c(=O)ccn1C1CCCCC1`, in the experiment with Leishmania donovani [2], the IC90 came out at 62.23 µg/mL (≈ 129 µM) and half-maximal inhibition (IC50) required 22.8 µg/mL (≈ 47.2 µM). For the same molecule, in the experiment on Leishmania donovani [1], the concentration for half-maximal inhibition (IC50) was 4.57 µg/mL (≈ 9.47 µM) and the concentration for an effect of 90% (IC90) amounted to 18.6 µg/mL (≈ 38.6 µM).
Consider `Cc1occc(=O)c1OCCCCCOc1c(C)n(C2CCCCC2)ccc1=O`, for which the IC90 in the experiment on Leishmania donovani [2] came to 102.89 µg/mL (≈ 256 µM); in the experiment on Leishmania donovani [1], 10.7 µg/mL (≈ 26.6 µM). In addition, the IC50 was found to be 24 µg/mL (≈ 59.8 µM) in the experiment on Leishmania donovani [2] and 4.59 µg/mL (≈ 11.4 µM) in the experiment on Leishmania donovani [1].
In the experiment on Leishmania donovani [2], `Cc1cccc(-n2ccc(=O)c(OCCCCCOc3c(C)n(-c4cccc(C)c4C)ccc3=O)c2C)c1C` had an IC90 of 42.3 µg/mL (≈ 80.3 µM) and an IC50 of 8.57 µg/mL (≈ 16.3 µM). Also, in the experiment on Leishmania donovani [1], the IC50 came to 7.37 µg/mL (≈ 14 µM) and the IC90 was 19.1 µg/mL (≈ 36.2 µM).
For `Cc1occc(=O)c1OCCCCCOc1c(C)n(Cc2ccccc2)ccc1=O`, in the experiment with Leishmania donovani [1], the IC50 amounted to 13.5 µg/mL (≈ 33.1 µM) and the IC90 worked out at 47.9 µg/mL (≈ 117 µM).
On to `Cc1c(OCCCCCOc2c(C)n(Cc3ccccc3)ccc2=O)c(=O)ccn1Cc1ccccc1`, for which, in the experiment on Leishmania donovani [2], the IC90 came to 99.48 µg/mL (≈ 200 µM) and the IC50 was 13.2 µg/mL (≈ 26.4 µM). In the experiment with Leishmania donovani [1], the IC50 is 9.98 µg/mL (≈ 20 µM) and the IC90 stood at 29.3 µg/mL (≈ 58.7 µM).
Turning to `Cc1occc(=O)c1OCCCCCOc1c(C)n(-c2ccc(F)cc2)ccc1=O`, in the experiment with Leishmania donovani [1], the IC50 was 43.6 µg/mL (≈ 105 µM) and the concentration for an effect of 90% (IC90) was determined as 856 µg/mL (≈ 2070 µM).
In the case of `Cc1c(OCCCCCOc2c(C)n(-c3ccc(F)cc3)ccc2=O)c(=O)ccn1-c1ccc(F)cc1`, in the experiment on Leishmania donovani [1], the outcome was inactive.
Consider `Cc1occc(=O)c1OCCCCCOc1c(C)occc1=O`, for which the IC90 in the experiment with Leishmania donovani [2] amounted to 112.99 µg/mL (≈ 353 µM); in the experiment with Leishmania donovani [1] it was 122 µg/mL (≈ 382 µM). Besides, the values for the IC50 with Leishmania donovani [2] and in the experiment on Leishmania donovani [1] were 12.9 µg/mL (≈ 40.2 µM) and 18.7 µg/mL (≈ 58.3 µM), respectively.
Take `Cc1c(OCCCCCOc2c(C)n(-c3ccccc3)ccc2=O)c(=O)ccn1-c1ccccc1`: in the experiment with Leishmania donovani [1], the IC50 was found to be 22.7 µg/mL (≈ 48.2 µM) and the IC90 stood at 49.8 µg/mL (≈ 106 µM).
The matching figures for `Cc1cccc(C)c1-n1ccc(=O)c(OCCCCCOc2c(C)occc2=O)c1C`: 17.9 µg/mL (≈ 42.2 µM) and 57.9 µg/mL (≈ 137 µM).
In the experiment on Leishmania donovani [2], `Cc1cccc(C)c1-n1ccc(=O)c(OCCCCCOc2c(C)n(-c3c(C)cccc3C)ccc2=O)c1C` displayed an IC90 of 48.43 µg/mL (≈ 92 µM) and an IC50 of 9.64 µg/mL (≈ 18.3 µM). In the experiment on Leishmania donovani [1], the IC50 is 6.91 µg/mL (≈ 13.1 µM) and the IC90 is 12.5 µg/mL (≈ 23.7 µM).
With `C[C@@H]1[C@H](O)[C@@H](C)/C=C/C=C/C=C/C=C/C=C/C=C/C=C/[C@H](O[C@@H]2O[C@H](C)[C@@H](O)[C@H](N)[C@@H]2O)C[C@@H]2O[C@](O)(C[C@@H](O)C[C@@H](O)[C@H](O)CC[C@@H](O)C[C@@H](O)CC(=O)O[C@H]1C)C[C@H](O)[C@H]2C(=O)O` [AMPHOTERICIN B], in the experiment on Leishmania donovani [2], the concentration for an effect of 90% (IC90) came to 0.1571 µg/mL (≈ 0.17 µM) and the IC50 came to 0.00646 µg/mL (≈ 0.00699 µM).
In the experiment on Leishmania donovani [2], `Cc1occc(=O)c1OCCCCCOc1c(C)n(-c2ccc([N+](=O)[O-])cc2)ccc1=O` had an IC90 of 28.58 µg/mL (≈ 64.9 µM) and an IC50 of 6.15 µg/mL (≈ 14 µM). Besides, in the experiment on Leishmania donovani [1], the half-inhibitory concentration (IC50) stood at 5.75 µg/mL (≈ 13.1 µM) and the IC90 came to 20.2 µg/mL (≈ 45.9 µM).

The values above are taken from ChEMBL document CHEMBL1147196, “Chemotherapy of leishmaniasis. Part V: Synthesis and in vitro bioevaluation of novel pyridinone derivatives” (Eur J Med Chem, 2007).
